Data from ChEMBL document CHEMBL2424614, “A novel p-terphenyl derivative inducing cell-cycle arrest and apoptosis in MDA-MB-435 cells through topoisomerase inhibition” (Eur J Med Chem, 2013).
Activity calls are given as the source filed them. The rule behind the calls is not given here.

Experiments:
MDA-MB-435 [1] = assay: Induction of DNA damage in human MDA-MB-435 cells assessed as phosphorylation of H2AX at Ser139 at 0.5 uM after 12 hrs by Western blotting analysis; type: functional, cell-based
How it was run: (§1)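 Treated MDA-MB-435 cells lysed in ice-cold Tris-HCl pH 7.4 buffer with Triton, phosphatase and protease inhibitors. Lysates clarified, boiled in SDS loading buffer, run on 8-12% SDS-PAGE and blotted. Membranes blocked in 5% skim milk, probed with primary antibodies, then peroxidase secondaries with ECL detection. β-actin as loading control.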

MDA-MB-435 [2] = assay: Cell cycle arrest in human MDA-MB-435 cells assessed as accumulation at G2/M phase at 0.25 uM after 24 hrs by propidium iodide staining-based flow cytometry (reference value: 14.05%); type: functional
MDA-MB-435 [3] = assay: Induction of apoptosis in human MDA-MB-435 cells assessed as early apoptotic cells at 0.5 uM after 24 hrs by annexin-V FITC/propidium iodide staining-based flow cytometry (reference value: 0.61 +/- 0.24%); type: functional
How it was run: (§2)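 MDA-MB-435 cells treated 24 h, stained with annexin V-FITC/PI per kit instructions, analysed by flow cytometry. Quadrant statistics: lower right taken as apoptotic, upper right as necrotic or post-apoptotic necrotic. Representative of three similar experiments.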

A549 = assay: Cytotoxicity against human A549 cells assessed as growth inhibition after 72 hrs by MTT assay; type: functional, cell-based
How it was run: (§3)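 MTT assay: cells treated in triplicate with a range of concentrations for 72 h at 37 °C, 5% CO2. Medium replaced, MTT (5 mg/mL) added for 4 h, then SDS/isobutanol/HCl solubiliser overnight. Absorbance read at 590 nm. Inhibition calculated against control and blank wells; IC50 is concentration giving 50% growth inhibition; three independent experiments.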

MDA-MB-435 [4] = assay: Induction of apoptosis in human MDA-MB-435 cells assessed as viable cells at 1 uM after 24 hrs by annexin-V FITC/propidium iodide staining-based flow cytometry (reference value: 98.62 +/- 0.25%); type: functional; conditions: MDA-MB-435, 24 h, read-out: Activity; how it was run: as §2
MDA-MB-435 [5] = assay: Cell cycle arrest in human MDA-MB-435 cells assessed as increase in CDC2 expression at 0.25 to 1 uM after 12 to 24 hrs by Western blotting analysis; type: functional, cell-based; how it was run: as §1
Bos taurus = species: Bos taurus; assay: Inhibition of calf thymus DNA topoisomerase 1-mediated relaxation of supercoiled pBR322 DNA at 10 to 100 uM after 30 mins by Agarose gel electrophoresis
How it was run: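 Relaxation assay with 0.5 µg supercoiled pBR322 and 1 unit calf thymus Topo I, 20 µL. Buffer: 10 mM Tris–HCl pH 7.9, 150 mM NaCl, 0.1% BSA, 1 mM spermidine, 5% glycerol. Incubated 37 °C for 30 min; stopped with sarcosyl stop solution. 1% agarose gel, 5 V/cm, 2 h, TAE; ethidium bromide stain (0.5 µg/mL), UV. DMSO stocks. At least duplicate.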

[6] = target: DNA topoisomerase 2-alpha (Homo sapiens) (UniProt P11388); assay: Inhibition of recombinant human DNA topoisomerase 2-alpha assessed as supression of kDNA decatenation at 100 uM after 30 mins by agarose gel electrophoresis
How it was run: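 ATP-dependent decatenation assay: 0.20 µg kDNA with 2 units Topo IIα at 37 °C for 30 min, 20 µL. Buffer: 50 mM Tris pH 8.0, KCl, 10 mM MgCl₂, 0.5 mM ATP, 0.5 mM DTT, 30 µg/mL BSA. Stopped with 10% SDS. Agarose gel scored for kDNA versus released minicircles.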

Calf thymus DNA = assay: Induction of DNA intercalation activity of calf thymus DNA topoisomerase 1 assessed as unwinding of pBR322 DNA up to 100 uM after 30 mins by Agarose gel electrophoresis; type: nucleic-acid assay; conditions: Bos taurus
How it was run: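 Relaxed pBR322 made by treating supercoiled plasmid with excess Topo I (10 units), then proteinase K digestion at 37 °C, phenol-chloroform extraction and ethanol precipitation. Incubated with compound 30 min at 37 °C, run on 1% agarose gel at 5 V/cm for 2 h in TAE, stained with 0.5 µg/mL ethidium bromide, viewed under UV.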

MDA-MB-435 [7] = assay: Induction of apoptosis in human MDA-MB-435 cells assessed as downregulation of Bcl-2 protein expression at 0.25 to 1 uM after 12 hrs by Western blotting analysis; type: functional, cell-based; how it was run: as §1
LNCaP = assay: Cytotoxicity against human LNCAP cells assessed as growth inhibition after 72 hrs by MTT assay; type: functional, cell-based; how it was run: as §3
MDA-MB-435 [8] = assay: Induction of apoptosis in human MDA-MB-435 cells assessed as nuclear fragmentation at 0.25 to 1 uM by DAPI staining-based fluorscence microscopy; type: functional, cell-based
How it was run: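 Treated MDA-MB-435 cells washed in ice-cold PBS, fixed 20 min in 4% paraformaldehyde, stained 30 min at 37 °C with DAPI (50 µg/mL) containing 100 µg/mL RNase A. After PBS washes, examined by fluorescence microscopy (excitation 340 nm, emission 488 nm).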

MDA-MB-435 [9] = assay: Induction of apoptosis in human MDA-MB-435 cells assessed as increase in cleaved-caspase 3 expression after 12 to 24 hrs by Western blotting analysis; type: functional, cell-based; how it was run: as §1
MDA-MB-435 [10] = assay: Induction of apoptosis in human MDA-MB-435 cells assessed as early apoptotic cells at 2 uM after 24 hrs by annexin-V FITC/propidium iodide staining-based flow cytometry (reference value: 0.61 +/- 0.24%); type: functional; how it was run: as §2
[11] = target: DNA topoisomerase 2-alpha (Homo sapiens) (UniProt P11388); assay: Inhibition of recombinant human DNA topoisomerase 2-alpha-mediated relaxation of supercoiled pBR322 DNA at 10 to 100 uM after 30 mins by Agarose gel electrophoresis
How it was run: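 Relaxation assay with 0.5 µg supercoiled pBR322 and 1 unit recombinant human Topo IIα, 20 µL. Incubated 30 min at 30 °C; stopped with 7 mM EDTA. 1% agarose gel, 5 V/cm, 2 h, TAE; ethidium bromide stain, UV. DMSO stocks. At least duplicate.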

MDA-MB-435 [12] = assay: Cell cycle arrest in human MDA-MB-435 cells assessed as accumulation at G1 phase at 0.25 uM after 24 hrs by propidium iodide staining-based flow cytometry (reference value: 28.06%); type: functional
MDA-MB-435 [13] = assay: Induction of apoptosis in human MDA-MB-435 cells assessed as late apoptotic cells at 0.5 uM after 24 hrs by annexin-V FITC/propidium iodide staining-based flow cytometry (reference value: 0.34 +/- 0.08%); type: functional; how it was run: as §2
MDA-MB-435 [14] = assay: Induction of apoptosis in human MDA-MB-435 cells assessed as late apoptotic cells at 1 uM after 24 hrs by annexin-V FITC/propidium iodide staining-based flow cytometry (reference value: 0.34 +/- 0.08%); type: functional; how it was run: as §2
MDA-MB-435 [15] = assay: Induction of apoptosis in human MDA-MB-435 cells assessed as early apoptotic cells at 1 uM after 24 hrs by annexin-V FITC/propidium iodide staining-based flow cytometry (reference value: 0.61 +/- 0.24%); type: functional; how it was run: as §2
MDA-MB-435 [16] = assay: Induction of apoptosis in human MDA-MB-435 cells assessed as viable cells at 2 uM after 24 hrs by annexin-V FITC/propidium iodide staining-based flow cytometry (reference value: 98.62 +/- 0.25%); type: functional; conditions: MDA-MB-435, 24 h, read-out: Activity; how it was run: as §2
MDA-MB-435 [17] = assay: Cell cycle arrest in human MDA-MB-435 cells assessed as accumulation at S phase at 0.25 uM after 24 hrs by propidium iodide staining-based flow cytometry (reference value: 57.11%); type: functional

DNA topoisomerase 2-alpha (Homo sapiens), sequence (P11388 whole entry): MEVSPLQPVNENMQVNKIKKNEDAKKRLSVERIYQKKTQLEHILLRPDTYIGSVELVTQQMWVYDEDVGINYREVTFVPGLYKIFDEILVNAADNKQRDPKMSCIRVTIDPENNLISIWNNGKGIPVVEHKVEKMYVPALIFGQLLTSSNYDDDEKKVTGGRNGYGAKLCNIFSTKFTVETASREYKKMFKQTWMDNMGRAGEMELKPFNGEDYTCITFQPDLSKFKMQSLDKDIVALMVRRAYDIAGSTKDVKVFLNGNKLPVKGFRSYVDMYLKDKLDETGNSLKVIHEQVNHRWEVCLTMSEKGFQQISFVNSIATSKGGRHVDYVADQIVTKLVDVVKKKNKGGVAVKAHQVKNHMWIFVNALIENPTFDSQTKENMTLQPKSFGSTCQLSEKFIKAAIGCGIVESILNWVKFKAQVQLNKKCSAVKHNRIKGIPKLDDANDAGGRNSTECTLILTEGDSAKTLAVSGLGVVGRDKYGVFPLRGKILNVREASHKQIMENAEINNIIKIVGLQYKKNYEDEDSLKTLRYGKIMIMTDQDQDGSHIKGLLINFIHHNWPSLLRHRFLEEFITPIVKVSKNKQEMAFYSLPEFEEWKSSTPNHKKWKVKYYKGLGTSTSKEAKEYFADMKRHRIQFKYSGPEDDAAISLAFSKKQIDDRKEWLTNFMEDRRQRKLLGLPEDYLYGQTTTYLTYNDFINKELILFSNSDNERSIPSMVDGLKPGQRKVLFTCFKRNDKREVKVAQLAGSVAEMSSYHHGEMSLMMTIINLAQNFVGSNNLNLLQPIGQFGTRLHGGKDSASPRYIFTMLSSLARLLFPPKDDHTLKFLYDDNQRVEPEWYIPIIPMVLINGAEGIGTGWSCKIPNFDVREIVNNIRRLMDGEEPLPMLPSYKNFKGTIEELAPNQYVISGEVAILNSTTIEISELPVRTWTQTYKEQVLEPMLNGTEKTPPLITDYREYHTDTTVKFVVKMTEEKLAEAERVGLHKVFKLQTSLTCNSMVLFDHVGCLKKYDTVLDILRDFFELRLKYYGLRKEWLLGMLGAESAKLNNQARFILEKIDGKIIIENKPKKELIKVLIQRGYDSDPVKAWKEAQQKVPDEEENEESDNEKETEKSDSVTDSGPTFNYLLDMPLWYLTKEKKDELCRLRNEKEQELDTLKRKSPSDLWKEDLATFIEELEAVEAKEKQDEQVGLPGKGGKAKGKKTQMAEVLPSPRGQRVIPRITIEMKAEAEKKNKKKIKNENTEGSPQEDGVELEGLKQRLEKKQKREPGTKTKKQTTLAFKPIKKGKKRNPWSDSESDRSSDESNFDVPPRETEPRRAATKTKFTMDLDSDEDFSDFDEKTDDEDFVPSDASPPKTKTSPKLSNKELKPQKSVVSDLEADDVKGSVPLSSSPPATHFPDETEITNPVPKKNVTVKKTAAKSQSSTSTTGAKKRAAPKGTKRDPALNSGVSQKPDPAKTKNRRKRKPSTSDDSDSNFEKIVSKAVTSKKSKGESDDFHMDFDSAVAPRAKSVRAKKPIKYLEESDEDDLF

Oc1ccc(-c2ccc(-c3ccc(O)c(O)c3)cc2)cc1
Activity (MDA-MB-435 [1]): inactive
Activity (MDA-MB-435 [2]): 16.24%
Activity (MDA-MB-435 [3]): 8.01%
growth inhibition (GI) (A549): Active
viability at 1 µM (MDA-MB-435 [4]): 76.3%
Activity (MDA-MB-435 [5]): Active
inhibition (Bos taurus): Active
inhibition [6]: Active
Activity (Calf thymus DNA): inactive
Activity (MDA-MB-435 [7]): Active
growth inhibition (GI) (LNCaP): Active
Activity (MDA-MB-435 [8]): Active
Activity (MDA-MB-435 [9]): Dose-dependent effect
Activity (MDA-MB-435 [10]): 12.87%
inhibition [11]: Active
Activity (MDA-MB-435 [12]): 34.91%
Activity (MDA-MB-435 [13]): 7.79%
Activity (MDA-MB-435 [14]): 8.64%
Activity (MDA-MB-435 [15]): 13.33%
viability at 2 µM (MDA-MB-435 [16]): 71.8%
Activity (MDA-MB-435 [17]): 47.81%
